Measured values reported in BindingDB's records for doi:10.1021/jm970328b (University of Minnesota, 1997).
Where a SMILES comes first, the peptide text is derived from it.

How the values were obtained:
[1] = target: T1, D(2) dopamine receptor (Bos taurus, UniProt P20288); assay: Inhibitory constant of compound in absence of Gpp(NH)p calculated for the high affinity components of the [3H]spiroperidol binding to Dopamine receptor D2
Procedure, shortened: (§1)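 Bovine striatal membranes (150-200 µg protein) were incubated with 0.2 nM [3H]spiroperidol and varying N-propylnorapomorphine, with or without 100 µM Gpp(NH)p and 100 nM peptidomimetic, plus 50 nM ketanserin, for 1 h at 22 °C, then GF/B filtered. Nonspecific binding was set with 1.0 µM (+)-butaclamol. A two-site fit gave high/low-affinity fractions; Ki values came via Cheng-Prusoff. Mean ± SEM of 3-4 experiments.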

[2] = target: T1, D(2) dopamine receptor; assay: Inhibitory constant of compound in presence of Gpp(NH)p (Pre treated with 100 nM) calculated for the low affinity components of the [3H]spiroperidol binding to Dopamine receptor D2; procedure, shortened: as §1
[3] = target: T1, D(2) dopamine receptor; assay: Inhibitory constant of compound in presence of Gpp(NH)p calculated for the low affinity components of the [3H]spiroperidol binding to Dopamine receptor D2; procedure, shortened: as §1
[4] = target: T1, D(2) dopamine receptor; assay: Inhibitory constant of compound in presence of Gpp(NH)p (Pre treated with 100 nM) calculated for the high affinity components of the [3H]spiroperidol binding to Dopamine receptor D2; procedure, shortened: as §1
[5] = target: T1, D(2) dopamine receptor; assay: Inhibitory constant of compound in presence of Gpp(NH)p calculated for the high affinity components of the [3H]spiroperidol binding to Dopamine receptor D2; procedure, shortened: as §1
[6] = target: T1, D(2) dopamine receptor; assay: Inhibitory constant of compound in absence of Gpp(NH)p calculated for the low affinity components of the [3H]spiroperidol binding to Dopamine receptor D2; procedure, shortened: as §1
[7] = target: T1, D(2) dopamine receptor; assay: Inhibitory constant of compound in absence of Gpp(NH)p (Pre treated with 100 nM) calculated for the high affinity components of the [3H]spiroperidol binding to Dopamine receptor D2; procedure, shortened: as §1
[8] = target: T1, D(2) dopamine receptor; assay: Inhibitory constant of compound in absence of Gpp(NH)p (Pretreated with 100 nM) calculated for the high affinity components of the [3H]spiroperidol binding to Dopamine receptor D2; procedure, shortened: as §1
[9] = target: T1, D(2) dopamine receptor; assay: Inhibitory constant of compound in absence of Gpp(NH)p (Pre treated with 1 uM) calculated for the high affinity components of the [3H]spiroperidol binding to Dopamine receptor D2
[10] = target: T1, D(2) dopamine receptor; assay: Inhibitory constant of compound in presence of Gpp(NH)p (Pre treated with 1 uM) calculated for the high affinity components of the [3H]spiroperidol binding to Dopamine receptor D2
[11] = target: T1, D(2) dopamine receptor; assay: Percentage of receptor in the high affinity form for the compound to Dopamine receptor D2 in absence of Gpp(NH)p (pre treated with 1 uM)
[12] = target: T1, D(2) dopamine receptor; assay: Inhibitory constant of compound in presence of Gpp(NH)p (Pre treated with 1 nM) calculated for the high affinity components of the [3H]spiroperidol binding to Dopamine receptor D2
[13] = target: T1, D(2) dopamine receptor; assay: Inhibitory constant of compound in absence of Gpp(NH)p (Pre treated with 1 nM) calculated for the high affinity components of the [3H]spiroperidol binding to Dopamine receptor D2

T1 sequence (P20288 whole entry): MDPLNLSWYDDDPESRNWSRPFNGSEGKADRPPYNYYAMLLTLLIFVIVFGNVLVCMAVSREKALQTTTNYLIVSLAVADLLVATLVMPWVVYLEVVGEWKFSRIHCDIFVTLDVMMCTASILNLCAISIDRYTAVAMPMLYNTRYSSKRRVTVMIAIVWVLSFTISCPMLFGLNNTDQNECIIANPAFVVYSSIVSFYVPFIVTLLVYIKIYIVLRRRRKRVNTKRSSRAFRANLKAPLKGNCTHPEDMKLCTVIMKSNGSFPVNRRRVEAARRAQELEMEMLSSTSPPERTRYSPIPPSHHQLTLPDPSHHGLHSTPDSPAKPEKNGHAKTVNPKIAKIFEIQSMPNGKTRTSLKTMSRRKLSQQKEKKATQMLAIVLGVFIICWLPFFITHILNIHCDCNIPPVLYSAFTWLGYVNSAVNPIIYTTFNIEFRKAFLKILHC

| Ki [1] [nM] | Ki [2] [nM] | Ki [3] [nM] | Ki [4] [nM] | Ki [5] [nM] | Ki [6] [nM] | Ki [7] [nM] | Ki [8] [nM] | Ki [9] [nM] | Ki [10] [nM] | percent high-affinity form [11] [nM] | Ki [12] [nM] | Ki [13] [nM] | SMILES |
| --- | --- | --- | --- | --- | --- | --- | --- | --- | --- | --- | --- | --- | --- |
| 0.098 | 106 | 183 | 0.067 | 0.14 | 171 | 0.066 | – | – | – | – | – | – | NC(=O)[C@H]1CS[C@@H]2CC(N3CC(=O)N4CCC[C@H]4C3=O)C(=O)N12 (stereo partly drawn) [(3S,7aR)-6-((2R,8aS)-1,4-Dioxo-hexahydro-pyrrolo[1,2-a]pyrazin-2-yl)-5-oxo-hexahydro-pyrrolo[2,1-b]thiazole-3-carboxylic acid amide] |
| 0.08 | 104 | 172 | 0.08 | 0.12 | 120 | – | 0.068 | – | – | – | – | – | CC(C)C[C@@H](C(=O)NCC(N)=O)N1CC(=O)N2CCC[C@H]2C1=O [(S)-2-((S)-1,4-Dioxo-hexahydro-pyrrolo[1,2-a]pyrazin-2-yl)-4-methyl-pentanoic acid carbamoylmethyl-amide] |
| 0.09 | – | 60 | – | 0.13 | 73 | – | – | 0.04 | 0.06 | 61 | – | – | CC(C)C[C@H](NC(=O)[C@@H]1CCCN1)C(=O)NCC(N)=O [L-pro-L-leu-gly-NH2] (H-Pro-Leu-Gly-NH2) |
| 0.08 | – | 50 | – | 0.19 | 69 | – | – | – | – | – | 0.05 | 0.02 | NC(=O)CN1CCC(N2CC(=O)N3CCC[C@H]3C2=O)C1=O (stereo partly drawn) [2-[3-((2R,8aS)-1,4-Dioxo-hexahydro-pyrrolo[1,2-a]pyrazin-2-yl)-2-oxo-pyrrolidin-1-yl]-acetamide] |
